# Screening results: PubChem BioAssay, several laboratories
# PolyA inh – inhibitors of polyadenylation in S. cerevisiae | S. cerevisiae SKY197-pL101 polyadenylation reporter, beta-gal luminescence; efflux-impaired pdr1/pdr3 knockout yeast; score 100 = 6 SD above DMSO | activity score, % at 12 µM | 300,000 tested, 0.02% active | AID 1875;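 active means lowest replicate activity score at least 50, where 100 means six control SD above control mean; inconclusive means lowest score under 50 but half or more replicates reach 50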;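 further: yeast exposed to compound for 9 h at 30 °C; higher score means more reporter readthrough which indicates perturbed polyadenylation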
# proCasp3 act – activators of human procaspase-3. P42574. recombinant procaspase-3 D3A, Ac-DEVD-pNA absorbance 405 nm. activation, % at 8.5 µM. 330,000 tested, 0.11% active. AID 463141;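 active means activation above the mean of all tested compounds plus 3 SD, cut at about 21% in these data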;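 further: 0% = DMSO alone and 100% = DMSO wells spiked with extra 5 µM PC-3 D3A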
#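 Test system: Procaspase-3 D3A mutant; medium: Zinc-free HEPES/NaCl buffer with 0.01% Triton X-100 at pH 7.4; reagent: DEVD-pNA substrate; doses: one concentration, 8.5 µM nominal, 0.8% DMSO; times: 1 h preincubation plus 2 h reaction at 25 °C; signal: Epi-absorbance at 405 nm of released p-nitroaniline, 0 and 120 min; replicates: singlicate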
# Rce1 inhib – blocks yeast Ras-converting enzyme; yeast membranes, quenched prenylated peptide cleavage fluorescence; calls only; 290,000 tested, 0.27% active;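 active means fall in fluorescence gain of 50% or more versus controls, with final raw signal at or below 3038400; inconclusive means same 50% fall but final raw signal above 3038400; inactive means fall in fluorescence gain under 50%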;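 further: plate controls were neutral control wells for no effect and wells lacking membranes for full effect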
# Target sequence (Q03530 whole entry, looked up): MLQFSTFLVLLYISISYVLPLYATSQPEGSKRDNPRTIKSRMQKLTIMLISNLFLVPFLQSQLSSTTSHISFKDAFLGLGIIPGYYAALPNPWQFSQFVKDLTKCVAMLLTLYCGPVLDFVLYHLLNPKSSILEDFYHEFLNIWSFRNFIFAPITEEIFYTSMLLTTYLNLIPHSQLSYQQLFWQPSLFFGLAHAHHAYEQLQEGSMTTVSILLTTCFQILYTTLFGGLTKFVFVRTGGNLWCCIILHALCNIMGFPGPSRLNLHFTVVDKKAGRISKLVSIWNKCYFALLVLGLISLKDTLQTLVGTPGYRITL
# A1 inh – inhibitors of the anti-apoptotic protein A1, read as caspase activation. MEF A1-2A-BIM cells, Caspase-Glo 3/7 luminescence, 3 h; percent of clofoctol response, vehicle zero. caspase activation, % (test concentration not listed). 330,000 tested, 0.066% active. AID 2462;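 active means over half of replicate activation scores above 10%, or exactly half above 10 with the replicate mean above 10; inconclusive means replicate mean below 10 yet half the replicates above 10; inactive means over half of replicates below 10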
# procasp7 counter – counter-screen for procaspase-3 activators: activators of human procaspase-7; recombinant procaspase-7, Ac-DEVD-pNA absorbance 405 nm; D23A/D198A/D206A triple mutant, cannot self-cleave; scale: DMSO 0, 5 µM enzyme 100; 330,000 tested, 0.093% active; activation, % at 8.5 µM;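 active means percent activation above the screen-wide mean plus 3 SD, cut at about 25% in these data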
#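 Assay system: Uncleavable procaspase-7 mutant enzyme / Input: 2 µM procaspase-7 mutant as dispensed / Dosing: single nominal 8.5 µM compound dose, 0.8% DMSO final / Timing: 1 h enzyme–compound preincubation and 2 h substrate reaction, both 25 °C / Detection: p-Nitroaniline absorbance at 405 nm, read at 0 and 120 min / Replication: singlicate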
# The depositor's hits bear a star; i = inactive; ? = inconclusive; · = not tested or not shown; + = active, no number. Sampled rows, rich in hits. Any-hit rate of the full collection: about 0.48%.
SMILES,PolyA inh,proCasp3 act,Rce1 inhib,A1 inh,procasp7 counter
CC(C)[C@]1(c2ccccc2)ON(c2ccccc2C(F)(F)F)C1=O,·,5,·,0,13
CCCOc1ccc(-c2nc3c(c(=O)[nH]c(=O)n3Cc3ccccc3)n2CCO)cc1OCC,12,-8,+,-1,6
CC1CN(S(=O)(=O)c2cc(C(=O)NC(C)c3cccnc3)ccc2Cl)CC(C)O1 (centres undefined),·,2,·,1,1
C[C@H]1CC[C@@]2(O[C@@H](CCO)C[C@H](O)[C@H]2O)O1,0,9,i,0,7
COc1cccc(NC(=O)COC(=O)CCC2CCCC2)c1,·,4,·,1,1
COc1ccc(CCNC(=O)CCOc2ccc(C)cc2)cc1OC,-5,3,i,6.1*,1
CCCc1cc(=O)oc2cc(OCC(=O)N3CCC(C(N)=O)CC3)ccc12,-13,9,·,1,6
Cc1ccc(C(=O)c2c3ccc(C(F)(F)F)cc3nn2CCC(N)=O)cc1,8,10,+,-1,-2
Cc1ccc(-n2c(O)c(C=Nc3ccc4c(c3)OCO4)c3ccccc3c2=O)cc1C,-15,6,i,0,-7
c1ccc(-c2ccc(-c3cn4c(n3)CCC4)cc2)cc1,-28,6,+,-11,7
Cn1c(CN2CCOCC2)c(C#N)c2ccccc21,-9,1,+,0,-5
CC(=O)Nc1ccc2nc(NC(=O)CN3CCOCC3)sc2c1,-1,-4,i,0,4
CCn1cc(/C=C(\NC(=O)c2ccccc2Cl)C(=O)N2CCOCC2)c2ccccc21,8,-11,+,-1,2
NC(=O)[C@H]1CC2(CC(c3cccc(NC(=O)COc4ccc(Cl)cc4)c3)=NO2)CN1C(=O)C(c1ccccc1)c1ccccc1 (some centres undefined),10,-4,+,0,0
c1ccc(Nc2ncnc3[nH]ncc23)cc1,-2,-7,i,0,10
COC(=O)c1cc(C(=O)N2CCN(c3ccccc3OC)CC2)cc([N+](=O)[O-])c1,11,4,i,0,-2
Cc1ccc(OCCCN2C(=O)C(=O)c3cc(C)ccc32)cc1,?,4,i,1,0
CCCCC1CCC(C(=O)N(CC(C)C)c2c(N)n(Cc3ccccc3)c(=O)[nH]c2=O)CC1 (centres undefined),19,9,·,29*,2
CCOC1=C/C(=C/c2c(N)n3nc(S(=O)(=O)CC)sc3nc2=O)C=CC1=O,-24,3,i,0,1
COc1ccc(Cl)cc1Nc1nc(C)nc2c1oc1ccccc12,-10,2,+,1,-4
O=C(COC(=O)c1ccc[nH]c1=O)Nc1ccc(N2CCCCC2)cc1,·,-2,·,-3,-9
COc1ccc(C2CC(c3cccs3)=NN2c2ccc(C=O)cc2)cc1 (centres undefined),6,-61,+,0,-38
CN(CC(=O)Nc1ccc(S(=O)(=O)N2CCCC2)cc1)CC(=O)Nc1cccc(F)c1,-2,-2,i,0,0
CSc1ncccc1C(=O)N1CCCC(C(=O)c2ccc3ccccc3c2)C1 (centres undefined),3,7,i,-1,3
CSCCC(NC(=O)c1ccco1)C(=O)NCC(c1ccco1)N1CCCCC1 (centres undefined),·,2,·,1,0
SMILES,PolyA inh,proCasp3 act,Rce1 inhib,A1 inh,procasp7 counter
Cc1cccc2cc(C#N)c(NCCNC(=S)NCCCN3CCOCC3)nc12,5,-7,i,1,2
O=C(Nc1cc(S(=O)(=O)N2CCCCC2)ccc1O)c1ccccc1NS(=O)(=O)c1ccc(F)cc1,0,0,i,0,3
NC(=O)[C@@H]1CC2(CC(c3cccc(NC(=O)CC(c4ccccc4)c4ccccc4)c3)=NO2)CN1C(=O)c1ccc(Cl)cc1 (some centres undefined),0,-2,+,1,-7
CCn1nnnc1SCC(=O)Nc1nc(C)c(C)s1,7,-2,+,0,5
CC1CCN(c2oc(-c3ccc(F)cc3)nc2C#N)CC1,-13,4,+,0,-1
Cc1nc(-c2ccc(Cl)cc2)sc1C1(C)CC(c2ccccc2Br)=NO1 (centres undefined),6,9,+,0,4
